High-throughput results from PubChem BioAssay.
ASAP1 GAP inh: inhibitors of human ASAP1 ArfGAP activity. ASAP1-stimulated ARF1 GTP hydrolysis, GDP FP detection. inhibition, % at 16.5 µM. 360,000 compounds, 0.19% hits; in the data active = inhibition above about 25%
NadD block: blocks S. aureus nicotinate mononucleotide adenylyltransferase; purified NadD enzyme, colorimetric absorbance read-out; inhibition, % at 20 µM; 360,000 compounds, 0.78% hits; in the data active = inhibition above about 26%
ARFGAP1 inh: rat ARFGAP1 inhibition. Q62848. Arfgap1-stimulated ARF1 GTP hydrolysis, GDP FP detection. inhibition, % at 16.5 µM. 360,000 compounds, 0.26% hits;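 active = inhibition above a per-plate limit, mean inhibition of low control wells plus 3 SD, cut at about 25% in these data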
Target sequence (Q62848 1-136 limits assumed): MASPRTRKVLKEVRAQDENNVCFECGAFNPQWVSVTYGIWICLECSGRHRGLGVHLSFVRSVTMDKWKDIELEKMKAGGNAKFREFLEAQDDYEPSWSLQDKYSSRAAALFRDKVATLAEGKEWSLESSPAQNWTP
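Material – truncated rat Arfgap1 GAP domain · Buffer or medium – HEPES-based buffer, pH 7.5 · Reagent – human ARF1(Δ1-17)-GTP substrate · Dosing – 16.5 µM single point, 1.26% DMSO · Schedule – GTP hydrolysis reaction 2 h at 25 °C · Technique – GDP detection by fluorescence polarization · Benchmarks – No-Arfgap1 wells (100%) versus DMSO full-reaction wells (0%) · Repeats – single replicate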
rCAG binder: molecules binding r(CAG) RNA repeats. inhibition, % at 3 µM. r(CAG) RNA repeat, TO-PRO-1 dye displacement fluorescence. AID 651821. 370,000 compounds, 1.3% hits;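 active = inhibition above the plate cutoff, the mean of all test compounds on that plate plus 3 SD, cut at about 35% in these data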;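 note: higher means more dye released from RNA so lower well fluorescence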
ASAP1 inh confirm: confirmation of human ASAP1 inhibitors; shares compounds with ASAP1 GAP inh; ASAP1-stimulated Arf1 GTPase, GDP fluorescence polarization; inhibition, % at 16.5 µM; 620 compounds, 37% hits;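 active = mean inhibition over triplicates exceeds the hit threshold derived for the earlier primary screening run, cut at about 25% in these data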
ARFGAP1 confirm: rat ARFGAP1 inhibition, confirmed. shares compounds with ARFGAP1 inh. ARFGAP1-stimulated ARF1 GTP hydrolysis, GDP tracer FP. inhibition, % at 16.5 µM. 890 compounds, 30% hits;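 active = average inhibition over triplicates above the hit cutoff set in the earlier primary screen, cut at about 25% in these data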
Target sequence (Q62848 whole entry, looked up): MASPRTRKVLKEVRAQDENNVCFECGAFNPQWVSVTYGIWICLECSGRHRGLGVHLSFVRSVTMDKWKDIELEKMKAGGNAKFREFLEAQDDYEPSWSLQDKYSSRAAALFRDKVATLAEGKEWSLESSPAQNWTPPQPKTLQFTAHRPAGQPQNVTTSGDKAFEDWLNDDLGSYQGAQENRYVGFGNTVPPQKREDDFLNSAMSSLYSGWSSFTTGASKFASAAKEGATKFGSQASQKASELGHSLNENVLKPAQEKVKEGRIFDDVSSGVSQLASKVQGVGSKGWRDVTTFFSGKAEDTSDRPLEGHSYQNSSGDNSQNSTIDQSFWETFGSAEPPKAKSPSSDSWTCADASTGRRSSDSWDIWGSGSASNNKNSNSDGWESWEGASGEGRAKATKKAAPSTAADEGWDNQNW
Numbers stand for hits; – = inactive; · = no result shown. Shown are actives, neighbours in structure and some others; about 2.2% of the full set was active somewhere.

SMILES | ASAP1 GAP inh | NadD block | ARFGAP1 inh | rCAG binder | ASAP1 inh confirm | others
CCOC(=O)C1CCN(c2nc(N)c3c(N)nc(SCC(=O)O)cc3c2C#N)CC1 | 41 | – | 38 | 35 | 25
CN(Cc1ccccc1)C(=O)OCc1cn(Cc2cccc(C(F)(F)F)c2)nn1 | · | · | · | – | ·
CCN(c1ccccc1)S(=O)(=O)c1cc(NC(=O)C2CC2)ccc1Cl | – | – | – | – | ·
COc1cccc(C2c3[nH]c4ccccc4c3C[C@H]3C(=O)N(c4ccccc4C(=O)N4CCC[C@H]4C(=O)O)C(=O)N23)c1 (some centres undefined) | – | – | – | – | ·
CC1(C(=O)NCc2cccs2)CCN1C(=O)Cc1ccc(Cl)cc1Cl (centres undefined) | – | – | – | – | ·
COc1ccccc1C=NNC(=O)NN=Cc1ccccc1OC | 30 | – | 57 | – | 53 | ARFGAP1 confirm=67
Cc1oc2cc3oc(=O)c(CCC(=O)N4CCC(C(=O)O)(c5ccccc5)CC4)c(C)c3cc2c1C | – | – | – | – | ·
O=C(Nc1ccc(Nc2ccncc2)cc1)c1ccc(Nc2ccnc3ccc([N+](=O)[O-])cc23)cc1 | 46 | – | 77 | – | 75
Cc1cc(/C=N/NC(=O)Cn2c3ccccc3c(=O)c3ccccc32)c(C)n1-c1ccccc1 | 25 | 45 | – | – | –
COc1cccc(/C=N/NC(=O)N/N=C/c2cccc(OC)c2O)c1O | 31 | – | 64 | – | 81 | ARFGAP1 confirm=95
CC(=O)NCCNc1nc2cc(-c3ccccc3)sc2c(=O)n1C | 28 | – | – | – | –
COc1ccccc1NC(=O)COc1ccc2ccccc2c1 | – | – | – | – | ·
CCN(c1ccc(OC)cc1)S(=O)(=O)c1nnc(NC(=O)c2ccco2)s1 | – | – | – | – | ·
COC(=O)[C@H](Cc1ccccc1)NC(=O)[C@H]1C[C@@]2(N3CCCC3)c3ccccc3N(C(=O)OC(C)(C)C)[C@H]2N1C(=O)OC(C)(C)C | · | · | · | – | ·
COc1cc2nc(NCCCN3CCN(C)CC3)n3nc(-c4ccccc4)nc3c2cc1OC | 36 | – | – | – | –
Cc1c(C(=O)NCc2ccc(Cl)c(Cl)c2)sc(=O)n1Cc1cccc(F)c1 | 25 | – | – | – | –
O=C(O)c1ccc(N/N=C/c2ccc(C(F)(F)F)cc2)cc1 | – | – | – | – | ·
Cc1nc(SCC(=O)Nc2c(C)nn(C)c2C)c2cnn(-c3ccccc3)c2n1 | 25 | – | – | – | –
CCc1cc(=O)oc2cc(OC(C)C(=O)O)c(Cl)cc12 (centres undefined) | 27 | – | – | – | –
O=C1c2ccc(Cl)cc2S(=O)(=O)c2cccc(C(=O)N3CCN(c4ccc(Cl)cn4)CC3)c21 | – | – | – | – | ·
CCc1ccc(OCC(=O)N2CCc3ccccc32)cc1 | 26 | – | – | – | –
CCOc1cccc(N(C(=O)CNC(=O)c2ccco2)C(C(=O)NCC2CCCO2)c2ccccc2)c1 (centres undefined) | 25 | – | – | – | –
CCCCS(=O)(=O)N1CCCc2nc(-c3ccccc3)ccc21 | – | · | – | – | ·
CCOC(=O)c1sc(Nc2nc3c(OC)cccc3s2)nc1C | 25 | – | – | – | –
Cc1cc(NC(=O)Cc2c(C)[nH]c3ccccc23)ccc1Oc1cccnc1 | – | · | – | – | ·
SMILES | ASAP1 GAP inh | NadD block | ARFGAP1 inh | rCAG binder | ASAP1 inh confirm | others
N#CCCN(Cc1ccccc1)C(C(=O)NC1CCCCC1)c1ccnc2ccccc12 (centres undefined) | – | – | – | – | ·
COc1ccc(C(=O)Nc2nc3cc4c(cc3s2)OCO4)c(OC)c1 | 31 | – | – | – | 41
COc1cc(O)cc(/C=C/c2ccccc2)c1 | 27 | – | – | – | –
CC(=O)CC[C@H]1CC[C@]2(CCCN(C(=O)c3ccc4ccccc4n3)C2)O1 | · | · | · | – | ·
COc1ccc(/C=N/NC(=O)c2cc(-c3ccc4c(c3)OCO4)n[nH]2)cc1OC | 26 | – | – | – | 34
CCCCN(CC)CCCNC(=O)c1cc2c(-c3ccc(OC)c(OC)c3)nn(C)c2s1 | 34 | – | 27 | – | 72 | ARFGAP1 confirm=74
Cc1cc(N2C(=O)C(O)=C(C(=O)c3cc4ccccc4o3)C2c2ccc(Br)cc2)no1 (centres undefined) | – | – | – | – | ·
Cc1cccc(/C=N/NC(=O)C(C)Nc2cccc3ccccc23)n1 (centres undefined) | 29 | – | – | – | –
N#Cc1ccc(Cn2ccc3ccc(-c4ccc5ccn(Cc6ccccc6)c5c4)cc32)cc1 | · | · | · | – | ·
CCOC(=O)CC1=NN(c2ccccc2)C(=O)/C1=C\c1ccc(N(C)C)cc1 | – | – | – | – | ·
Cc1cc(N2CCNC[C@@H]2C)ccc1N1C[C@@H](C)O[C@@H](C)C1 | – | · | – | – | ·
O=C(N/N=C/c1ccc(Cl)c([N+](=O)[O-])c1)c1ccc2c(c1)OCCO2 | 83 | – | 66 | – | 104 | ARFGAP1 confirm=99
COc1cc(/C=N/NC(=O)c2cc3ccccc3cc2O)ccc1OCCN1CCCCC1 | – | – | – | – | ·
Cc1cc(N2C(=O)C(O)=C(C(=O)c3ccc(C)o3)C2c2cccc(Cl)c2)no1 (centres undefined) | – | – | – | – | ·
Cc1ccc([C@H]2N[C@]3(CCCN(Cc4ccc(F)cc4)C3=O)[C@H]3C(=O)N(Cc4ccccc4)C(=O)[C@@H]23)cc1 | – | – | – | – | ·
Cc1occc1-c1nnc(SCC(=O)NCc2cccs2)n1-c1ccc(F)cc1 | 26 | – | – | – | –
COc1ccc(OC)c(Nc2nc(-c3sc(NC(=O)C(C)(C)C)nc3C)cs2)c1 | – | – | – | – | ·
COc1cc2c3nnc(-c4ccccc4)c-3cn(Cc3ccc(F)cc3)c2cc1OC | – | – | – | – | ·
O=C(Cc1ccccc1)O/N=C1\CCCc2ccccc21 | 26 | – | – | – | –
COc1ccc(-c2cc(NC=O)c3ncc(-c4ccc(C(C)=O)cc4)n3c2)cc1OC | 45 | – | 28 | – | 61 | ARFGAP1 confirm=50
CCN(CC)c1nc(N)c2c(N)nc(OC)cc2c1C#N | 34 | – | – | – | –
C[C@H](CCC(=O)OCc1cn(CC(=O)c2ccc(O)cc2)nn1)C1CC[C@H]2[C@@H]3CC[C@@H]4C[C@H](O)CC[C@]4(C)[C@H]3C[C@H](O)[C@]12C (some centres undefined) | 29 | – | – | – | –
OCCCNc1ncnc2c1ncn2[C@H]1CN(C2CCCC2)C[C@@H](CO)O1 | – | – | – | – | ·
Cc1ccc(Nc2nc(NCCO)c3ccccc3n2)cc1C | 28 | – | – | – | –
CC(C)CC(=O)NC(=S)Nc1ccc(NC(=O)c2cccs2)cc1 | 25 | – | – | – | –
COc1cccc(CNC(=O)[C@H]2CCCN2C(=O)[C@H]2CCCN2C(=O)OC(C)(C)C)c1 | – | · | – | – | ·
